NTR1 agonist – agonists of human NTR1, primary screen, imaging, U2OS cells, beta-arrestin-GFP, high content; NTR1-U2OS beta-arrestin-GFP spot imaging, agonist mode; activation, % at 20 µM; actives 0.17% (n = 330,000); AID 493036, 2011;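 active means activation at or above 40% of the spot to cytoplasm intensity ratio, with at least 20 cells analyzed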;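 further: 0% = DMSO without peptide and 100% = 100 nM NTR1 peptide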
Target sequence (P30989 whole entry, looked up): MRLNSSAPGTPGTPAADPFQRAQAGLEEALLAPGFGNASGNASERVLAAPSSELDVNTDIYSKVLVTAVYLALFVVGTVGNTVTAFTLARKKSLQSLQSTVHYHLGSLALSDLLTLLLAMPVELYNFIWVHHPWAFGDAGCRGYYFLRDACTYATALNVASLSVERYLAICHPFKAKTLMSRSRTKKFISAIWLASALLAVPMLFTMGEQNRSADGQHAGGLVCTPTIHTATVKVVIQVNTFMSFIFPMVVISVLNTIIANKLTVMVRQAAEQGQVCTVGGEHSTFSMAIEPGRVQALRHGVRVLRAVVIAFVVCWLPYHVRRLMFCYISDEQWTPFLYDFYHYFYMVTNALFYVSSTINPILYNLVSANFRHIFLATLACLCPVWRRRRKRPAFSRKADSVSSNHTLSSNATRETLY
PLC-beta3 inh – human PLC-beta3 inhibitors, primary screen, biochemical, fluorescence | actives 0.18% (n = 370,000) | 1-phosphatidylinositol 4,5-bisphosphate phosphodiesterase beta-3 (Homo sapiens), Q01970 | AID 720704, 2013 | inhibition, % at 12.2 µM | Purified PLC-beta3, fluorogenic substrate; in the data active means inhibition above about 11%;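 further: 0% = median of compound wells on plate and 100% = full blocker control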
Arrestin-AP2 inh – inhibitors of beta-arrestin/AP2 binding, primary screen, biochemical, GPCR trafficking, flow cytometry. beta-arrestin 1 C-terminal peptide binding to AP2 beta2-adaptin appendage (human). actives 0.31% (n = 340,000). inhibition, % at 10 µM. AID 504490, 2011. FITC-arrestin peptide / GST-AP2 beads; AP2 beta2 appendage carries R879A mutation;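 active means inhibition above a set limit, near 3 SD of compounds lacking own fluorescence, cut at about 54% in these data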;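 further: plate controls were DMSO wells for no effect and 5 µM unlabelled arrestin peptide for full effect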
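System: GST-tagged AP2 beta2-adaptin appendage (R879A) on 4 µm glutathione beads / Reagent: FITC-arrestin peptide, 50 nM / Detection: HyperCyt-sampled flow cytometry, FL1 channel, ex 488/em 535 nm / Timing: 12 min plus 1 h, RT / Buffer or medium: PBS plus Tween 20 (0.05%) and BSA (0.1%)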
PLCg1 inh – PLC-gamma1 enzyme inhibitors, primary screen, biochemical, fluorescence, purified enzyme. fluorogenic substrate. inhibition, % at 12.2 µM. actives 0.84% (n = 370,000). AID 720700, 2013
PLCgamma1 ctr – PLC-gamma1 enzyme inhibitors, counter-screen for PLC-beta3 inhibitor project, biochemical, fluorescence; shares compounds with PLCg1 inh; purified PLC-gamma1, fluorogenic substrate; inhibition, % at 12.3 µM; actives 3.1% (n = 3,300); AID 743258, 2014
PLCbeta3 conf – PLC-beta3 inhibitor confirmation, biochemical, fluorescence, purified enzyme; shares compounds with PLCg1 inh; fluorogenic substrate fluorescence; inhibition, % at 12.3 µM; actives 1% (n = 3,300); in the data active means inhibition above about 11%
Active calls of the source: *; i = inactive; . = not tested or not shown. Hits are enriched below; roughly 1.3% of the tested compounds scored in any of these assays. Unless noted, no stated cut-off is given here; in the data, active means inhibition above about 9.5%; inactive means the rest.

SMILES | NTR1 agonist | PLC-beta3 inh | Arrestin-AP2 inh | PLCg1 inh | PLCgamma1 ctr | PLCbeta3 conf
CCOc1ccc(NC(=O)NCc2ccc3c(c2)OCO3)cc1 | -1 | -7 | 1 | 9.5* | -8 | -4
COc1ccc(-n2c(SCc3cccc4ccccc34)nnc2-c2ccccc2)cc1 | . | -2 | . | 2 | . | .
CC(C)c1cc(=O)n2[nH]c(SCc3ccccc3Cl)nc2n1 | -1 | -5 | 5 | 13* | -3 | -2
O=C(Cn1cnc(S(=O)(=O)N2CCCC2)c1)Nc1ccccc1 | -1 | -12 | 51 | 1 | . | .
CCOc1ccc(S(=O)(=O)Nc2ccc(C(=O)NCC3(N4CCCCC4)CCCCC3)cc2)cc1 | 0 | 7 | 4 | 1 | . | .
COC(=O)C1=C(C)N(C)C(=NCc2cc(OC)c(OC)c(OC)c2)NC1c1ccc(Cl)cc1 (stereo not drawn) | . | 13* | . | 4 | 5 | 0
Cc1cccc(C(=O)Oc2coc(CSc3nnc(NC(=O)C4CC4)s3)cc2=O)c1 | 2 | 6 | -3 | 1 | . | .
Cc1ccccc1CN1CCCCC(NC(=O)c2c(F)cccc2F)C1=O (stereo not drawn) | . | 1 | . | 0 | . | .
COc1cccc(CNC(=O)C2CCN(Cc3cnn(-c4ccccc4)c3-n3cccc3)CC2)c1 | 0 | 5 | -2 | 9.7* | 2 | -1
Cc1onc(-c2ccccc2)c1C(N)=O | -1 | -3 | 4 | -1 | . | .
COc1ccc(/C=N/NC(=S)Nc2ccccc2)cc1COc1ccc(F)cc1 | 6 | 16* | 26 | 11* | -11 | -10
COc1ccccc1NC(=O)c1cc2c(cc1Cl)N1CCCCCC1=NS2(=O)=O | 0 | 10 | 25 | 12* | -4 | -1
CN(CC(=O)Nc1ccccc1Cl)C(=O)CSc1nncs1 | -1 | 0 | -3 | 10* | -1 | 0
CC(=O)N1CC(C)Oc2ccc(S(=O)(=O)Nc3ccc(Cl)cn3)cc21 (stereo not drawn) | 2 | -3 | -12 | 10* | -6 | -4
O=C1Nc2ccccc2C1=Nc1cccc([N+](=O)[O-])c1 | -1 | 2 | 13 | -2 | . | .
Cc1ccc(S(=O)(=O)N2[C@@H](c3ccc(Cl)cc3)C(C(=O)O)=CC[C@H]2c2ccc(Cl)cc2)cc1 | 10 | -7 | 8 | 9.8* | -4 | -4
O=S(=O)(Nc1ccc(O)cc1)c1cccc2cccnc12 | 0 | 1 | -3 | 0 | . | .
O=C(C(=O)N1CCN(c2ccccc2)CC1)c1c[nH]c2ccccc12 | 2 | -7 | 17 | -1 | . | .
COc1cccc(NC(=O)CSc2nnc(Cc3ccc(C)cc3)c(=O)n2N)c1 | 2 | -2 | 13 | 0 | . | .
CCOc1ccc(NC(=O)CCNC(=O)Cn2cnc3ccccc3c2=O)cc1 | 0 | -9 | 26 | 9.6* | -1 | 1
O=C(c1ccncc1)N1CCCC(N2CCN(c3ccc(F)cc3)CC2)C1 (stereo not drawn) | 2 | -2 | 2 | 11* | 3 | 4
Cc1cccc(-n2c(-c3ccco3)nc3nc4ccccc4nc32)c1 | -1 | . | . | . | . | .
O=C(CSc1nnc(-c2ccccn2)n1-c1ccccc1)c1ccc(Cl)c(Cl)c1 | . | -2 | . | -2 | . | .
Clc1ccc(OCCOc2ccc(Br)nc2Br)c(Cl)c1 | . | -1 | . | 0 | . | .
Cc1nn(-c2ccccc2)c(N2CCCC2)c1/C=N/NC(=O)C1CC1 | 2 | -6 | 4 | 12* | 2 | -2
C/C(Cl)=C\Cn1c(N2CCCCCC2)nc2c1c(=O)n(C)c(=O)n2C | 14 | 5 | 7 | 4 | . | .
CCCCCCCCN1C(=O)[C@@H](CC(=O)N2CCCCC2)C[C@@]2(C(=O)OC)C1=C[C@H](COCc1ccccc1)O[C@@H]2C | . | -2 | . | -3 | . | .
CCOC(=O)[C@@]12CN(C(=O)OC(C)(C)C)CC=C1N(Cc1ccc(OC)cc1)C(=O)[C@H]2CC(=O)N1CCOCC1 | . | 3 | . | -2 | . | .
O=C(NCC1CC1)c1csc(COCCO)n1 | . | 13* | . | 6 | 0 | -7
